The test system of data set [1] is Staphylococcus aureus. Nature of the data set: Antibacterial activity against Staphylococcus aureus ATCC 13709 in cation adjusted Mueller-Hinton broth by […] assay in presence of 50% rat serum. It is filed as functional. In short, it runs like this:
(§1)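 MIC determination against S. aureus ATCC13709. Medium is cation-adjusted Mueller-Hinton broth, alone or supplemented with mouse, human or rat serum as specified per line.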
In general terms: A growth-free zone around the sample is the usual read-out of agar diffusion tests.

Data set [2] deals with Staphylococcus aureus. The data set is described as follows: Antibacterial activity against Staphylococcus aureus ATCC 13709 in cation adjusted Mueller-Hinton broth by […] assay in presence of 50% human serum. It is filed as functional. The procedure, abridged:
as §1

In data set [3] the test system is Staphylococcus aureus. The data set is described as follows: Antibacterial activity against Staphylococcus aureus ATCC 13709 in cation adjusted Mueller-Hinton broth by […] assay. It is filed as functional. In short, it runs like this: as §1
The subject of data set [4] is Staphylococcus aureus. Nature of the data set: Antibacterial activity against Staphylococcus aureus ATCC 13709 in cation adjusted Mueller-Hinton broth by […] assay in presence of 50% mouse serum. It is filed as functional. The procedure, abridged:
as §1

A further data set is filed under the species Oryctolagus cuniculus. Nature of the data set: Binding affinity to rabbit bone assessed as drug level bound to bone powder at 0.25 to 4 ug/ml after 24 hrs. It is filed as tissue-based. The conditions noted are these: Bone element.
In a further data set the test system is Streptococcus pneumoniae. The data set is described as follows: Antibacterial activity against Streptococcus pneumoniae ATCC 700902 by agar diffusion assay. The format is functional.
The subject of data set [5] is Staphylococcus aureus. The data set is described as follows: Antibacterial activity against Staphylococcus aureus ATCC 13709 in cation adjusted Mueller-Hinton broth by […] assay in presence of 50% rat serum in absence of polysorbate-80. It is filed as functional. In short, it runs like this:
(§2)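 MIC against S. aureus ATCC13709 in cation-adjusted Mueller-Hinton broth, alone or with mouse, human or rat serum, run without polysorbate-80 in the medium.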

In data set [6] the test system is Staphylococcus aureus. Nature of the data set: Antibacterial activity against Staphylococcus aureus ATCC 13709 in cation adjusted Mueller-Hinton broth by […] assay in presence of 50% human serum in absence of polysorbate-80. It is filed as functional. In short, it runs like this:
as §2

For data set [7], the system named is Staphylococcus aureus. The data set is described as follows: Antibacterial activity against Staphylococcus aureus ATCC 13709 in cation adjusted Mueller-Hinton broth by […] assay in presence of 50% mouse serum in absence of polysorbate-80. The format is functional. The procedure, abridged:
as §2

The subject of data set [8] is Staphylococcus aureus. The data set is described as follows: Antibacterial activity against Staphylococcus aureus ATCC 13709 in cation adjusted Mueller-Hinton broth by […] assay in absence of polysorbate-80. The format is functional. The procedure, abridged: as §2
Data set [9] in a line: Stability in phosphate buffered saline assessed as conversion of drug to oritavancin after 24 hrs. The format is physicochemical. The conditions noted are these: buffer, BLD = below limit of detection. In short, it runs like this:
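Prodrugs incubated 24 h in phosphate-buffered saline. Regeneration of parent drug is expressed as % conversion. Parallel incubations were run in 50% rat or human serum diluted in PBS to assess enzymatic cleavage.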

In brackets after ≈: the same amount, converted by molar mass.

The results in this text go back to ChEMBL document CHEMBL1156892, “Synthesis and in vitro evaluation of bisphosphonated glycopeptide prodrugs for the treatment of osteomyelitis” (Bioorg Med Chem Lett, 2010).

What is called MIC is the smallest concentration in the dilution series that meets the test's criterion for growth inhibition. As for `CN[C@H](CC(C)C)C(=O)N[C@H]1C(=O)N[C@@H](CC(N)=O)C(=O)N[C@H]2C(=O)N[C@H]3C(=O)N[C@H](C(=O)N[C@H](C(=O)OCC(=O)Nc4ccc(CC(P(=O)(O)O)P(=O)(O)O)cc4)c4cc(O)cc(O)c4-c4cc3ccc4O)[C@H](O[C@H]3C[C@](C)(N)[C@@H](O)[C@H](C)O3)c3cc(Cl)c(c(Cl)c3)Oc3cc2cc(c3O[C@H]2O[C@@H](CO)[C@@H](O)[C@H](O)[C@H]2O[C@@H]2C[C@@](C)(NCc3ccc(-c4ccc(Cl)cc4)cc3)[C@@H](O)[C@@H](C)O2)Oc2ccc(cc2Cl)[C@H]1O`, the MIC in the data set with Staphylococcus aureus [1] is 8 µg/mL; in the data set on Staphylococcus aureus [2] it was over 32 µg/mL; with Staphylococcus aureus [3], over 32 µg/mL; in the data set on Staphylococcus aureus [4], 8 µg/mL.
On to `CN[C@H](CC(C)C)C(=O)N[C@H]1C(=O)N[C@@H](CC(N)=O)C(=O)N[C@H]2C(=O)N[C@H]3C(=O)N[C@H](C(=O)N[C@H](C(=O)OCC(=O)NC(P(=O)(O)O)P(=O)(O)O)c4cc(O)cc(O)c4-c4cc3ccc4O)[C@H](O)c3cc(Cl)c(c(Cl)c3)Oc3cc2cc(c3O[C@H]2O[C@@H](CO)[C@@H](O)[C@H](O)[C@H]2O[C@@H]2C[C@@](C)(N)[C@@H](O)[C@@H](C)O2)Oc2ccc(cc2Cl)[C@H]1O`, for which, in the data set listed under Oryctolagus cuniculus, the Activity is 96.5%. The MIC was 32 µg/mL in the data set with Staphylococcus aureus [1], 8 µg/mL in the data set on Staphylococcus aureus [2], 16 µg/mL (≈ 9.33 µM) in the data set on Staphylococcus aureus [3] and 16 µg/mL in the data set with Staphylococcus aureus [4].
With `CC(C)C[C@H](C(=O)N[C@H]1C(=O)N[C@@H](CC(N)=O)C(=O)N[C@H]2C(=O)N[C@H]3C(=O)N[C@H](C(=O)N[C@H](C(=O)O)c4cc(O)cc(O)c4-c4cc3ccc4O)[C@H](O[C@H]3C[C@](C)(N)[C@@H](O)[C@H](C)O3)c3cc(Cl)c(c(Cl)c3)Oc3cc2cc(c3O[C@H]2O[C@@H](CO)[C@@H](O)[C@H](O)[C@H]2O[C@@H]2C[C@@](C)(NCc3ccc(-c4ccc(Cl)cc4)cc3)[C@@H](O)[C@@H](C)O2)Oc2ccc(cc2Cl)[C@H]1O)N(C)C(=O)CCC(P(=O)(O)O)P(=O)(O)O`, in the data set filed under Oryctolagus cuniculus, the Activity amounted to 99.8%. Also, the MIC with Staphylococcus aureus [1], in the data set on Staphylococcus aureus [2], with Staphylococcus aureus [3] and in the data set with Staphylococcus aureus [4] was over 32 µg/mL in each case.
In the case of `CN[C@H](CC(C)C)C(=O)N[C@H]1C(=O)N[C@@H](CC(N)=O)C(=O)N[C@H]2C(=O)N[C@H]3C(=O)N[C@H](C(=O)N[C@H](C(=O)O)c4cc(O)cc(O)c4-c4cc3ccc4O)[C@H](O[C@H]3C[C@](C)(N)[C@@H](O)[C@H](C)O3)c3ccc(c(Cl)c3)Oc3cc2cc(c3O[C@@H]2O[C@H](CO)[C@@H](O)[C@H](O)[C@H]2O[C@H]2C[C@](C)(NCc3ccc(-c4ccc(Cl)cc4)cc3)[C@@H](O)[C@H](C)O2)Oc2ccc(cc2Cl)[C@H]1O` [ORITAVANCIN], the MIC with Streptococcus pneumoniae worked out at 0.001 µg/mL (≈ 0.000558 µM); with Staphylococcus aureus [5], 0.25 µg/mL; in the data set with Staphylococcus aureus [6], 1 µg/mL; in the data set on Staphylococcus aureus [7], 2 µg/mL; against Staphylococcus aureus [8], 0.5 µg/mL (≈ 0.279 µM).
`CC(C)C[C@H](C(=O)N[C@H]1C(=O)N[C@@H](CC(N)=O)C(=O)N[C@H]2C(=O)N[C@H]3C(=O)N[C@H](C(=O)N[C@H](C(=O)O)c4cc(O)cc(O)c4-c4cc3ccc4O)[C@H](O[C@H]3C[C@](C)(N)[C@@H](O)[C@H](C)O3)c3cc(Cl)c(c(Cl)c3)Oc3cc2cc(c3O[C@H]2O[C@@H](CO)[C@@H](O)[C@H](O)[C@H]2O[C@@H]2C[C@@](C)(NCc3ccc(-c4ccc(Cl)cc4)cc3)[C@@H](O)[C@@H](C)O2)Oc2ccc(cc2Cl)[C@H]1O)N(C)C(=O)OCOC(=O)CCCC(P(=O)(O)O)P(=O)(O)O`: the Activity in the data set filed under Oryctolagus cuniculus is 99.9%; in data set [9], “BLD”. Also, the MIC in the data set on Staphylococcus aureus [1] is 32 µg/mL; in the data set on Staphylococcus aureus [2], over 32 µg/mL; against Staphylococcus aureus [3], 32 µg/mL (≈ 14.9 µM); in the data set with Staphylococcus aureus [4], 32 µg/mL.
As for `CN[C@H](CC(C)C)C(=O)N[C@H]1C(=O)N[C@@H](CC(N)=O)C(=O)N[C@H]2C(=O)N[C@H]3C(=O)N[C@H](C(=O)N[C@H](C(=O)OCC(=O)NC(P(=O)(O)O)P(=O)(O)O)c4cc(O)cc(O)c4-c4cc3ccc4O)[C@H](O[C@H]3C[C@](C)(N)[C@@H](O)[C@H](C)O3)c3cc(Cl)c(c(Cl)c3)Oc3cc2cc(c3O[C@H]2O[C@@H](CO)[C@@H](O)[C@H](O)[C@H]2O[C@@H]2C[C@@](C)(NCc3ccc(-c4ccc(Cl)cc4)cc3)[C@@H](O)[C@@H](C)O2)Oc2ccc(cc2Cl)[C@H]1O`, the Activity in the data set listed under Oryctolagus cuniculus was 97.6%. Besides, the MIC in the data set with Staphylococcus aureus [1] came out at 2 µg/mL; in the data set on Staphylococcus aureus [2] it was 32 µg/mL; in the data set with Staphylococcus aureus [3], 16 µg/mL (≈ 7.77 µM); in the data set on Staphylococcus aureus [4], 2 µg/mL.
Turning to `CC(C)C[C@H](C(=O)N[C@H]1C(=O)N[C@@H](CC(N)=O)C(=O)N[C@H]2C(=O)N[C@H]3C(=O)N[C@H](C(=O)N[C@H](C(=O)O)c4cc(O)cc(O)c4-c4cc3ccc4O)[C@H](O[C@H]3C[C@](C)(N)[C@@H](O)[C@H](C)O3)c3cc(Cl)c(c(Cl)c3)Oc3cc2cc(c3O[C@H]2O[C@@H](CO)[C@@H](O)[C@H](O)[C@H]2O[C@@H]2C[C@@](C)(NCc3ccc(-c4ccc(Cl)cc4)cc3)[C@@H](O)[C@@H](C)O2)Oc2ccc(cc2Cl)[C@H]1O)N(C)C(=O)OCOC(=O)CCC(P(=O)(O)O)P(=O)(O)O`, the Activity in the data set filed under Oryctolagus cuniculus worked out at 96.9%. In addition, the MIC was 1 µg/mL with Staphylococcus aureus [1], 4 µg/mL in the data set on Staphylococcus aureus [2], 8 µg/mL (≈ 3.75 µM) with Staphylococcus aureus [3] and 0.5 µg/mL in the data set with Staphylococcus aureus [4].
For `CN[C@H](CC(C)C)C(=O)N[C@H]1C(=O)N[C@@H](CC(N)=O)C(=O)N[C@H]2C(=O)N[C@H]3C(=O)N[C@H](C(=O)N[C@H](C(=O)OCC(=O)Nc4ccc(CC(P(=O)(O)O)P(=O)(O)O)cc4)c4cc(O)cc(O)c4-c4cc3ccc4O)[C@H](O)c3cc(Cl)c(c(Cl)c3)Oc3cc2cc(c3O[C@H]2O[C@@H](CO)[C@@H](O)[C@H](O)[C@H]2O[C@@H]2C[C@@](C)(N)[C@@H](O)[C@@H](C)O2)Oc2ccc(cc2Cl)[C@H]1O` the same measures were 96.7%, 32 µg/mL, 16 µg/mL, 16 µg/mL (≈ 8.86 µM) and 16 µg/mL.
Take `CC(C)C[C@H](C(=O)N[C@H]1C(=O)N[C@@H](CC(N)=O)C(=O)N[C@H]2C(=O)N[C@H]3C(=O)N[C@H](C(=O)N[C@H](C(=O)O)c4cc(O)cc(O)c4-c4cc3ccc4O)[C@H](O[C@H]3C[C@](C)(N)[C@@H](O)[C@H](C)O3)c3cc(Cl)c(c(Cl)c3)Oc3cc2cc(c3O[C@H]2O[C@@H](CO)[C@@H](O)[C@H](O)[C@H]2O[C@@H]2C[C@@](C)(NCc3ccc(-c4ccc(Cl)cc4)cc3)[C@@H](O)[C@@H](C)O2)Oc2ccc(cc2Cl)[C@H]1O)N(C)C(=O)CC(P(=O)(O)O)P(=O)(O)O`: in the data set listed under Oryctolagus cuniculus, the Activity amounted to 99.9%. Moreover, the MIC in the data set on Staphylococcus aureus [1] worked out at 4 µg/mL; in the data set on Staphylococcus aureus [2], 32 µg/mL; with Staphylococcus aureus [3], 32 µg/mL (≈ 15.7 µM); in the data set on Staphylococcus aureus [4], 4 µg/mL.
